The M2OR odorant receptor database

What was measured:
Conditions in all cases: stereoisomer not certain
OR5M1 T295R M301I = system: OR5M1 T295R M301I
In short: (§1)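 Assay methods differ from source to source, frequently being transient luciferase assays in mammalian cell lines. For each receptor–molecule pair, the label responsive (active) applies when the original authors judged the measured signal statistically different from baseline, and non-responsive (inactive) applies otherwise.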

OR5M10 (Homo sapiens) = OR5M10 (Homo sapiens) (UniProt Q6IEU7)
Chain of OR5M10 (Homo sapiens) (Q6IEU7 whole entry): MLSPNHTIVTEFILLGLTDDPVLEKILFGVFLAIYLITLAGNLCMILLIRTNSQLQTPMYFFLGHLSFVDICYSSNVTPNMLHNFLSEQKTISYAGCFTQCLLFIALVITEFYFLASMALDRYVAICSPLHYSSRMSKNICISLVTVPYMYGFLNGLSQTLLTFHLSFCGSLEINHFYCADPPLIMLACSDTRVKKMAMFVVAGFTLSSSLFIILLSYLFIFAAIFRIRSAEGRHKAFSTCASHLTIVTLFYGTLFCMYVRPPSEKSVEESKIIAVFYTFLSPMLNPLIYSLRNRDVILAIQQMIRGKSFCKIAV
In short: as §1

OR5M11 (Homo sapiens) = OR5M11 (Homo sapiens) (UniProt Q96RB7)
Chain of OR5M11 (Homo sapiens) (Q96RB7 whole entry): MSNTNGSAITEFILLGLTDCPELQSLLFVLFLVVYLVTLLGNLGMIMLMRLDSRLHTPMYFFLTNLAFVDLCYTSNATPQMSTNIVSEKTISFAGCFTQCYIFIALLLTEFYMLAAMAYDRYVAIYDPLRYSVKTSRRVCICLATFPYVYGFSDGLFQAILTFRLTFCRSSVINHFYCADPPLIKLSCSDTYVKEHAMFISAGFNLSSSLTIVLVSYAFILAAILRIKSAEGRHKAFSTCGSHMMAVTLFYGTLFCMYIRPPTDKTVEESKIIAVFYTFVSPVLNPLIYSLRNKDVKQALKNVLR
In short: as §1

OR5M3 N3Y A156T = system: OR5M3 N3Y A156T
In short: as §1

OR5M8 (Homo sapiens) = OR5M8 (Homo sapiens) (UniProt Q8NGP6)
Chain of OR5M8 (Homo sapiens) (Q8NGP6 whole entry): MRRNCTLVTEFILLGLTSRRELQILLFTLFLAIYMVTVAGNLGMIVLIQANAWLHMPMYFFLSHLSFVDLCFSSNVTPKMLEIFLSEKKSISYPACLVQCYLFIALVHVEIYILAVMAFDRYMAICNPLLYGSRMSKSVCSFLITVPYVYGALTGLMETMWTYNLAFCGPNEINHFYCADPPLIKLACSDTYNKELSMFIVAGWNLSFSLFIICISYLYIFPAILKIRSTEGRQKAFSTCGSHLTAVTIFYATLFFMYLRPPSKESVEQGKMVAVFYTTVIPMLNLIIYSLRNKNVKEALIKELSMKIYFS
In short: as §1

OR5M9 (Homo sapiens) = OR5M9 (Homo sapiens) (UniProt Q8NGP3)
Chain of OR5M9 (Homo sapiens) (Q8NGP3 whole entry): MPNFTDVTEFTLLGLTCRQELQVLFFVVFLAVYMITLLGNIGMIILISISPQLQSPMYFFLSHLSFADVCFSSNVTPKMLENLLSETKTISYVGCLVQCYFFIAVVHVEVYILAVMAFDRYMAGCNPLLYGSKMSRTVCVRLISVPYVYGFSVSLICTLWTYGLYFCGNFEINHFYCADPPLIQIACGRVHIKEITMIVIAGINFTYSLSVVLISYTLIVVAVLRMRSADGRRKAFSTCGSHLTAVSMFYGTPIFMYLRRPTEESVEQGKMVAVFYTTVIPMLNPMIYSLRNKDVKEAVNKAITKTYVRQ
In short: as §1

OR5MA L2F C311H = system: OR5MA L2F C311H
In short: as §1

OR5MA L2F Q54H C311H = system: OR5MA L2F Q54H C311H
In short: as §1

OR5P2 (Homo sapiens) = OR5P2 (Homo sapiens) (UniProt Q8WZ92)
Chain of OR5P2 (Homo sapiens) (Q8WZ92 whole entry): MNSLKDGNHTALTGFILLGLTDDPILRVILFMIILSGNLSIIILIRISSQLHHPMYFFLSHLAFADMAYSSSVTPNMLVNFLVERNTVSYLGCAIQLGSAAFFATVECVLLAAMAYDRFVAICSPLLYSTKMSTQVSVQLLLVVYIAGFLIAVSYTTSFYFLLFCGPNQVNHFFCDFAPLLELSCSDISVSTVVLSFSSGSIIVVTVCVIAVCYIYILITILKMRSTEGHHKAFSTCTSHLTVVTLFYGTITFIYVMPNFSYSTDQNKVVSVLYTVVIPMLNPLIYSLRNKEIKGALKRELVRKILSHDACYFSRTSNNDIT
In short: as §1

Measured: odorant receptor agonist call

C=CCOC(=O)Cc1ccccc1
inactive: all assays above

Cc1c([N+](=O)[O-])c(C)c([N+](=O)[O-])c(C(C)(C)C)c1[N+](=O)[O-]
inactive: OR5M10 (Homo sapiens) | OR5M11 (Homo sapiens) | OR5M8 (Homo sapiens) | OR5M9 (Homo sapiens) | OR5P2 (Homo sapiens)
